Measurements as given in ChEMBL document CHEMBL1123757, “Selective thromboxane synthetase inhibitors and antihypertensive agents. New derivatives of 4-hydrazino-5H-pyridazino[4,5-b]indole, 4-hydrazinopyridazino[4,5-a]indole, and related compounds” (J Med Chem, 1987).

Experiments:
Rattus norvegicus [1] = test: Percent fall in systolic blood pressure, directly measured on carotid (iv on the jugular vein) of spontaneously hypertensive rats at 1 mg/kg after 15 minutes; assay type: functional, Artery
Procedure, shortened: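 Anesthetized (sodium pentobarbital, 70 mg/kg) male and female Okamoto SHR, 8 weeks old, 300–350 g. Given iv into the jugular vein in normal saline. Arterial pressure and cardiac rhythm are recorded directly from the carotid by polygraph at set times after dosing. Each is expressed as percent change from the pre-dose control value.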

Rattus norvegicus [2] = test: Antihypertensive activity in spontaneously hypertensive rats (SHR) measured by percentage fall in arterial pressure (AP) at 1 mg/kg administered intraperitoneally at 3 h; assay type: functional, Artery; conditions: route intraperitoneal
Procedure, shortened: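 Unanesthetized Okamoto-strain SHR, male and female, 8 weeks old, 300–350 g, systolic pressure ≥190 mmHg, heart rate 400–650 beats/min; five animals per dose. Given ip at 2.5 mL/kg, dissolved or suspended in normal saline or saline with 0.2% (carboxymethyl)cellulose and 1.0% Tween 80. Tail AP and CR recorded by mechanical transduction at set times; reported as percentage fall from control.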

## COc1ccc2[nH]c3c(NN)nncc3c2c1.Cl
Rattus norvegicus [1]
  Decrease in blood pressure: 40%
Rattus norvegicus [2]
  Decrease in AP: 5%
